Data reported in publication PMC5051546 (ACS chemical neuroscience, 2016).
Non-standard residues stand in square brackets, D forms with d. Residues, ends and D or L forms follow the SMILES beside them.

Assays:
Aβ(1–40) aggregates [1] = biological target: T1, Aβ(1–40) aggregates (Homo sapiens, UniProt P05067); test: Nanoparticle tracking analysis; format: biochemical
In short: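 Aβ(1-40) stock prepared by dissolving in 50% acetonitrile, relyophilizing, and reconstituting in urea/glycine buffer at 12 mg/mL. Samples: 28 µM Aβ alone or with 1.4 µM test peptide, or peptide alone. Nanosight LM10, 405 nm laser, video capture started immediately. One 60-s video per time point over 2 h, room temperature, camera level 13. Buffers 0.02 µm-filtered. Number concentration taken from the instrument-defined scattering volume. Only particles above ~30 nm are detected.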

[2] = Solubility of lyophilized peptide in PBS or water; format: physicochemical
[3] = biological target: Aβ(1–40) fibril formation (Homo sapiens, UniProt P05067); test: Thioflavin T; format: biochemical; conditions: 28 μM Aβ, 1.4 μM peptide; PBSA, 37 °C, up to 48 h; three replicates
In short: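 Aβ(1-40) stock in urea/glycine buffer, previously relyophilized from 50% acetonitrile. 28 µM Aβ incubated in PBSA at 37 °C alone or with 2.8, 1.4 or 0.28 µM test peptide. At 1 or 4, 24 and 48 h, aliquots mixed with 10 µM ThT in PBS. Excitation 440 nm, emission scanned 460–500 nm. Three serial spectra averaged, ThT/PBS background subtracted, 480 nm intensity compared.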

Aβ(1–40) aggregates [4] = biological target: T1, Aβ(1–40) aggregates; test: Dynamic light scattering; format: biochemical; conditions: 28 μM Aβ, 1.4 μM peptide; 37 °C; 2 h; z-averaged hydrodynamic diameter; Aβ alone 400 nm after 2 h
Aβ(1–40) fibrils = Aβ(1–40) fibrils (Homo sapiens, UniProt P05067); test: Transmission electron microscopy; format: biochemical; conditions: 28 μM Aβ + 1.4 μM peptide; 24 h at 37 °C; PBSA
Sequence of Aβ(1–40) fibrils (P05067 672-711 limits assumed): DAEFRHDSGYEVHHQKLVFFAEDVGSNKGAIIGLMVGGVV

T1 sequence (P05067 672-711 limits assumed): as above
Sequence of Aβ(1–40) fibril formation (P05067 672-711 limits assumed): as above

particles from peptide alone (NTA) (Aβ(1–40) aggregates [1]; 1.4 μM peptide in the absence of Aβ, detection limit ~30 nm, data not shown): no detectable particles above background | initial particle number concentration relative to Aβ alone (NTA) (Aβ(1–40) aggregates [1]; 28 μM Aβ, 1.4 μM peptide, PBSA, room temperature, shortly after mixing): about 2 fold | mean hydrodynamic diameter of aggregates after 2 h (NTA) (Aβ(1–40) aggregates [1]; 28 μM Aβ, 1.4 μM peptide, number-averaged): ~ 400 nm | mean hydrodynamic diameter of aggregates shortly after mixing (NTA) (Aβ(1–40) aggregates [1]; 28 μM Aβ, 1.4 μM peptide, number-averaged, Aβ alone ~80 nm): 120 nm | solubility ([2]; aqueous buffer): > 650 µg/mL | solubility ([2]; water): > 600 µM | inhibition of ThT fluorescence at 20:1 Aβ/peptide [3]: partially inhibited
Structure (SMILES): CC[C@H](C)[C@@H]1NC(=O)[C@H]([C@@H](C)O)NC(=O)[C@H](Cc2ccc(O)cc2)NC(=O)[C@H](CCCNC(=N)N)NC(=O)[C@@H]2CCCN2C(=O)[C@H]2CCCN2C(=O)[C@H]([C@@H](C)O)NC(=O)[C@H](C(C)C)NC(=O)[C@H](C(C)C)NC(=O)[C@H](CCCCN)NC(=O)[C@H](CO)NC(=O)[C@H](CCC(N)=O)NC(=O)[C@H](CO)NC(=O)[C@H](Cc2ccc(O)cc2)NC(=O)[C@H](CO)NC(=O)[C@H](Cc2ccc(O)cc2)NC(=O)[C@@H]2CCCN2C(=O)[C@H](CO)NC(=O)[C@H](CC(C)C)NC(=O)[C@H](CC(C)C)NC(=O)[C@H](C)NC(=O)[C@H](C)NC1=O [CG3] (cyclo(SKVVT[dP]PRYTIAALLSPYSYSQ))
effect on size and growth rate of Aβ aggregates (DLS) (Aβ(1–40) aggregates [4]): size and growth rate of Aβ aggregates increased | Aβ aggregate morphology by TEM (Aβ(1–40) fibrils): still a large number of fibrils, but many appeared to be shorter
